# Source: PubChem (The Scripps Research Institute Molecular Screening Center)
# SIAE primary: blocks human sialic acid acetylesterase. AID 1053197. actives 0.69% (n = 370,000). inhibition, % at 9.66 µM. SIAE FP-Rh probe binding, fluorescence polarization. Q9HAT2;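 active means inhibition above a cutoff: mean of compounds within the control limits plus 3 SD of those, cut at about 17% in these data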;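 further: 0% = plate median of compound wells and 100% = probe without SIAE protein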
# HTRA1 inh: blocks human HTRA1 serine peptidase. recombinant HTRA1, FP-rhodamine activity-based probe, fluorescence polarization. inhibition, % at 5.96 µM. actives 0.5% (n = 340,000). AID 504803; in the data active means inhibition above about 36%;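 further: 0% = enzyme with DMSO and 100% = wells lacking enzyme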
# mABHD4 FP: ABHD4 (mouse) inhibition, primary FP screen; Q8VD66; purified mABHD4, FP-Rh probe fluorescence polarization; inhibition, % at 8.92 µM; actives 0.54% (n = 370,000);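 active means inhibition exceeding the mean over every tested compound plus 3 SD, cut at about 30% in these data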;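 further: 0% = plate median of compound wells and 100% = S159A mutant with DMSO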
# Target sequence (Q8VD66 whole entry, looked up): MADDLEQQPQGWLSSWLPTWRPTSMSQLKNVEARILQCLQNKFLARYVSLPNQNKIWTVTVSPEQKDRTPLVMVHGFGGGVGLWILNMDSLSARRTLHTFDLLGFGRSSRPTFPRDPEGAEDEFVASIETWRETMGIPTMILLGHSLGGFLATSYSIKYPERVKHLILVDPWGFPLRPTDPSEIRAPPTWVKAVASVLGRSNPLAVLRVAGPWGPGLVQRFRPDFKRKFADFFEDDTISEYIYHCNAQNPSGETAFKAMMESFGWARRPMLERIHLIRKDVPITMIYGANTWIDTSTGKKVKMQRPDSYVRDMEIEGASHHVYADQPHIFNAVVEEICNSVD
#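 Material: mouse ABHD4 enzyme, wild type; Benchmarks: S159A mutant high control, sample median low control; Buffer or medium: HEPES pH 7.0, NaCl, Pluronic buffer; Signal: fluorescence polarization; Read-out: percent inhibition of probe binding, normalized to plate controls; Timing: pre-incubation 45 min, probe exposure 60 min, at 25 °C; Dosing: 8.92 µM, single dose.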
# TCR CD3 inh: human TCR-CD3 binding inhibition | TAMRA-labeled TCR probe fluorescence, biochemical | AID 651800 | inhibition, % at 9.4 µM | actives 0.37% (n = 360,000); in the data active means inhibition above about 19%;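 further: recombinant mutant TCR 2C K166C tagged with TAMRA read by polarization; 0% = receptor in buffer alone and 100% = receptor with positive control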
# rCAG binder-1: r(CAG) repeat RNA binding; actives 1.3% (n = 370,000); AID 651821; TO-PRO-1 dye displacement fluorescence; inhibition, % at 3 µM;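 active means inhibition above the plate cutoff, the mean of all test compounds on that plate plus 3 SD, cut at about 35% in these data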;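 further: 0% = DMSO alone and 100% = 100 µM mitoxantrone as full dye displacement; higher means more dye released from RNA so lower well fluorescence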
# rCAG binder conf: r(CAG) RNA repeat binding, confirmation | actives 70% (n = 4,300) | shares compounds with rCAG binder-1 | TO-PRO-1 dye displacement fluorescence | inhibition, % at 3 µM;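 active means inhibition above a per-plate cutoff, the mean inhibition of sample wells plus 3 SD, cut at about 35% in these data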;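 further: loss of TO-PRO-1 fluorescence as compound displaces dye from 1x1 AA loop RNA; 0% = DMSO only wells and 100% = 100 µM mitoxantrone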
# DNA CAG counter: disrupts DNA CAG TO-PRO-1 complex, flagging rCAG hits; d(CAG) DNA oligo TO-PRO-1 dye displacement, fluorescence; actives 94% (n = 4,300); shares compounds with rCAG binder-1; inhibition, % at 3 µM;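 active means inhibition above its plate's cutoff, the mean test-well inhibition plus 3 SD, cut at about 4.8% in these data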;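 further: 0% = DNA dye mix with DMSO and 100% = 100 µM mitoxantrone; hits displace the dye from DNA and so lower well fluorescence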
# DNA CAG DR: counter-screen for rCAG binders: inhibitors of DNA CAG TO-PRO-1 complex; shares compounds with rCAG binder-1; DNA CAG/GTC duplex TO-PRO-1 dye displacement fluorescence; IC50, µM; actives 20% (n = 250); AID 686960; in the data active means IC50 below about 10 µM
# dCAG TOPRO ctr: inhibits DNA CAG/GTC TO-PRO-1 complex, rCAG binder counter-screen. shares compounds with rCAG binder-1. d(CAG) DNA duplex TO-PRO-1 dye displacement, fluorescence. IC50, µM. actives 80% (n = 30)
# rCAG binder-2: r(CAG) repeat RNA binding, TO-PRO-1 displacement. shares compounds with rCAG binder-1. IC50, µM. r(CAG) RNA TO-PRO-1 dye displacement, fluorescence. actives 100% (n = 30)
# * marks the source's active call; other numbers are inactive results; i = inactive; / = not tested or not shown. An excerpt weighted towards active compounds, which were near 2.5% of everything screened. Unless noted, how the calls were made is not given here.
SMILES,SIAE primary,HTRA1 inh,mABHD4 FP,TCR CD3 inh,rCAG binder-1,rCAG binder conf,DNA CAG counter,others
O=S1(=O)CCOC[C@H](CC2CCCCC2)N1Cc1cccc(F)c1,-6.5,-12.1,-8.4,-5.8,4.1,/,/,
O=C(O)c1cccc(S(=O)(=O)N2CCCC(c3nc4c(nnn4Cc4ccccc4Cl)c(=O)[nH]3)C2)c1 (centres undefined),-4.2,-5.8,9.7,7.1,43.0*,29.8,9.3*,
COc1ccc(-n2c(=O)c3c4c(sc3n3c(=S)[nH]nc23)COC(C(C)C)C4)cc1 (centres undefined),2.4,/,-2.2,7.1,5.2,/,/,
COC(=O)Cn1c(=O)c2c(n(Cc3ccccc3)c1=O)N/C(=C/c1ccc(Br)cc1)C2=O,-3.0,-0.3,-3.8,-4.2,62.3*,75.0*,39.6*,
Cc1cccc(Cc2cnc(N3C(=N)SC(c4ccccc4)C3=O)s2)c1 (centres undefined),-0.8,-22.3,-8.8,-8.4,39.6*,53.3*,18.4*,
O=S(=O)(Nc1cc(Cl)ccc1-n1cncn1)c1cc(Br)ccc1Br,1.1,-8.0,-18.4,4.3,57.5*,56.0*,20.9*,
NNC(=O)c1sccc1OCc1ccc(Cl)cc1,-3.6,-16.9,-0.3,0.2,0.2,/,/,
COc1ccc(NC(=O)CSc2nc(O)cc(=O)n2-c2ccc(OC)cc2)cc1,-11.2,-76.9,-9.3,-4.0,40.4*,13.1,4.5*,
Cc1cccc(NC(=O)CN2CCN(C(=O)CNC(=O)c3ccc(-c4ccccc4)cc3)CC2)c1C,1.4,0.6,-13.1,-8.9,6.7,/,/,
CCOC(=O)C1=C(CC)Nc2ccccc2N/C1=N\S(=O)(=O)c1cc(Br)ccc1Br,2.8,/,-41.6,3.1,63.1*,59.0*,21.2*,
C=CCc1cccc(CNc2nc3ccccc3n2CC)c1O,8.3,-5.3,5.8,2.0,-0.8,/,/,
CCOC(=O)C1=C(C)N(C[C@@H]2CC[C@@H](Cc3ccc(-c4ccccc4)cc3)O2)C(=O)NC1c1ccc(SCc2ccco2)c([N+](=O)[O-])c1 (some centres undefined),-11.0,-42.9,12.9,5.7,48.7*,36.1*,19.0*,
CCOC(=O)N1CCc2c(sc(NC(=O)c3ccc(S(=O)(=O)N4CCCC4)cc3)c2C#N)C1,-26.2,-4.5,-5.2,-13.4,83.9*,57.2*,18.7*,
Cc1ccc(C(=O)O)cc1NC(=S)NC(=O)C(c1ccccc1)c1ccccc1,-7.7,-30.4,-14.2,2.2,57.8*,38.3*,10.2*,
CC(CCc1ccccc1)NC(=O)COC(=O)CC1CC2CCC1C2 (centres undefined),-3.8,-8.2,1.7,7.3,-5.8,/,/,
Cc1nnc2ccc(-c3cccc(NC(=O)Cc4cccs4)c3)nn12,-5.7,-13.4,-8.2,-7.3,6.0,/,/,
O=C(N/N=C/c1ccco1)c1cc(-c2ccccc2)nc2ccccc12,1.2,-11.1,-17.6,9.6,7.1,/,/,
O=C(NCC(c1cccs1)N1CCOCC1)c1ccccc1NS(=O)(=O)c1ccc(Cl)c([N+](=O)[O-])c1 (centres undefined),3.8,1.8,-5.5,11.9,77.6*,78.4*,36.3*,
O=C(O)c1ccccc1-c1ccccc1C(=O)Nc1ccc2c(c1)oc(=O)c1ccccc12,-33.7,-38.1,-34.0,8.1,65.5*,64.8*,23.8*,
COC(=O)c1nc2ccc(N3CCOCC3)cc2c(C)c1C(=O)OC,2.2,2.1,-0.5,2.3,-4.0,/,/,
CCCS(=O)(=O)c1c(S(=O)(=O)CCC)c2c(N)cccn2c1C(=O)c1ccccc1,6.2,7.9,7.9,6.2,42.9*,24.7,10.3*,
Cc1ccc(NC(=O)CCC(=O)NNC(=S)Nc2ccccc2)c(C)c1,0.0,7.2,1.1,-6.7,-1.6,/,/,
CCOC(=O)c1ccc(/C=C2/C=C(c3ccccc3)N(c3ccc(Cl)c(C(=O)O)c3)C2=O)cc1,-8.2,-53.1,-1.9,-2.0,60.6*,70.2*,31.9*,
Cc1cc(C)c(C)c(S(=O)(=O)Nc2cccc(S(=O)(=O)Nc3ccccc3C(=O)O)c2)c1C,-13.3,-41.5,-27.4,-3.4,77.9*,73.2*,38.5*,
COc1ccc(CNc2ncnc3c2[nH]c2ccccc23)cc1,14.0,/,14.2,-1.8,3.8,/,/,
SMILES,SIAE primary,HTRA1 inh,mABHD4 FP,TCR CD3 inh,rCAG binder-1,rCAG binder conf,DNA CAG counter,others
Cc1cc(F)ccc1S(=O)(=O)Nc1ncnc2sccc12,7.8,-7.7,-3.9,-0.3,2.8,/,/,
COc1ccc(-n2c(SCC(=O)NNC(=S)Nc3ccccc3)nc3ccccc3c2=O)cc1,-7.0,/,-2.5,/,49.6*,43.2*,16.4*,
CCc1cc(/C(Cc2cscn2)=N\O)c(O)cc1O,14.3,9.3,4.1,-1.6,-3.0,/,/,
CCOC(=O)N1CCN(S(=O)(=O)c2ccc(C(=O)NNc3nc4c(C)cc(C)cc4s3)cc2)CC1,7.4,/,15.9,-10.7,68.9*,64.3*,24.6*,
CCOC(=O)C1=CN(Cc2cccc(Br)c2)S(=O)(=O)NC1C (centres undefined),0.3,-8.7,-5.2,3.5,1.7,/,/,
O=C(O)c1cccc(S(=O)(=O)N(Cc2ccccc2)c2cccc(C(F)(F)F)c2)c1,5.9,-16.7,-6.0,-7.2,52.6*,53.3*,11.5*,DNA CAG DR=>29.9
COC(=O)CCCC1=CC2=CC(=O)C(C)(OC(=O)c3cccs3)C(=O)C2=CN1C1CC1 (centres undefined),7.8,6.0,9.6,5.8,7.3,/,/,
Cc1cc(/C=C2\SC(=S)NC2=O)c(C)n1C1CC1,-7.0,17.5,21.5,8.9,35.9*,22.7,7.1*,
NC(CCc1ccccc1)c1csc(NC(=O)Nc2cccc(Cl)c2)n1 (centres undefined),-0.3,/,7.9,-4.7,47.5*,39.8*,9.8*,
O=C(NCC(c1ccco1)N1CCCCC1)c1ccc(S(=O)(=O)Nc2ccccc2Cl)cc1 (centres undefined),-0.2,-8.0,-2.8,0.9,43.1*,38.8*,8.8*,
CCOc1ccc(-c2csc(NC(=O)CSCC(=O)O)n2)c2ccccc12,-1.2,-11.1,-27.7,7.2,62.8*,69.7*,24.6*,DNA CAG DR=i;dCAG TOPRO ctr=5.49*;rCAG binder-2=1.67*
COc1ccc(-c2cc(NC=O)c3ncc(-c4cccc(C(F)(F)F)c4)n3c2)cc1OC,-8.9,/,-13.8,-10.2,8.6,/,/,
Cc1noc(C)c1C(=O)OC(C)C(=O)N(C)c1ccccc1 (centres undefined),2.7,-9.2,4.3,0.4,0.2,/,/,
O=C(CNC(=O)c1ccco1)OCC(=O)c1ccccc1Cl,-1.1,-5.1,1.1,-1.2,-0.7,/,/,
